Assay [1] deals with Glycogen synthase kinase-3 beta (Homo sapiens, UniProt P49841). The assay can be described thus: Inhibition of GSK3-beta by liquid scintillation counting. The procedure, abridged:
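GSK-3β enzyme incubated with test compound at various concentrations, GS-1 peptide substrate (15 mM as printed), 15 μM ATP plus 0.2 μCi [γ-32P]ATP, in 50 mM Tris pH 7.5, 10 mM MgCl2, 1 mM EGTA, 1 mM EDTA; 20 min at 37 °C. Aliquots spotted on P81 phosphocellulose, washed in 1% phosphoric acid, counted by liquid scintillation.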

Assay [2] concerns the target Tyrosine-protein kinase ABL1 (Mus musculus) (UniProt P00520). In words: Inhibition of mouse recombinant Abl expressed in Escherichia coli at 10 uM by fluorescence polarization.
Assay [3] concerns the target D(3) dopamine receptor (Homo sapiens) (UniProt P35462). In words: Displacement of [3H]spiperone from human recombinant dopamine D3 receptor expressed in CHO cells at 10 uM. The class given is cell-based. The gist of the method: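 Human recombinant D3 receptor from CHO cells; [3H]spiperone 0.3 nM as ligand; (+)-buctaclamol reference compound.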
Assay [4] concerns the target Proto-oncogene tyrosine-protein kinase Src (Homo sapiens) (UniProt P12931). The assay can be described thus: Inhibition of Src at 10 uM.
Assay [5] has as its system 5-HT (non-selective) serotonin receptor (Rattus norvegicus). The assay can be described thus: Inhibition of [3H]serotonine binding to non-selective 5-HT serotoninergic receptor in rat cerebral cortex at 10 uM.
For assay [6], the target named is Glutamate NMDA receptor (Rattus norvegicus) (UniProt P35439+Q00959+Q00960+Q00961+Q62645+Q8VHN2+Q9R1M7). In words: Displacement of [3H]CGP39653 from NMDA receptor in rat cerebral cortex at 10 uM. Format: tissue-based.
The nature of assay [7]: Displacement of [3H]QNB from muscarinic receptor at 10 uM.
Assay [8] addresses D(2) dopamine receptor (Homo sapiens) (UniProt P14416). The assay can be described thus: Displacement of [3H]spiperone from human recombinant dopamine D2 receptor expressed in CHO cells at 10 uM. Format: cell-based. The procedure, abridged: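 Human recombinant D2 receptor expressed in CHO cells; [3H]spiperone ligand at 0.3 nM; (+)-buctaclamol as reference compound.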
The species entered for another assay is Bos taurus. In words: Inhibition of bovine thymus p56LCK at 10 uM by liquid scintillation counting in presence of [33gammaP]ATP. The gist of the method: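 p56lck from bovine thymus; [γ33-P]ATP with polyGT (0.5 mg/mL) substrate; staurosporine reference; liquid scintillation read-out; compounds tested at 10 µM.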
Assay [9] has as its target Insulin receptor (Homo sapiens) (UniProt P06213). The assay can be described thus: Inhibition of human recombinant IR at 10 uM by liquid scintillation counting in presence of [33gammaP]ATP. The procedure, abridged: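 Human recombinant insulin receptor kinase; [γ33-P]ATP plus poly GT (0.03 mg/mL); staurosporine reference; liquid scintillation detection; 10 µM compound.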

Assay [10] has as its target T1, Alpha-2A adrenergic receptor (Rattus norvegicus) (UniProt P22909).
T1 sequence (whole entry): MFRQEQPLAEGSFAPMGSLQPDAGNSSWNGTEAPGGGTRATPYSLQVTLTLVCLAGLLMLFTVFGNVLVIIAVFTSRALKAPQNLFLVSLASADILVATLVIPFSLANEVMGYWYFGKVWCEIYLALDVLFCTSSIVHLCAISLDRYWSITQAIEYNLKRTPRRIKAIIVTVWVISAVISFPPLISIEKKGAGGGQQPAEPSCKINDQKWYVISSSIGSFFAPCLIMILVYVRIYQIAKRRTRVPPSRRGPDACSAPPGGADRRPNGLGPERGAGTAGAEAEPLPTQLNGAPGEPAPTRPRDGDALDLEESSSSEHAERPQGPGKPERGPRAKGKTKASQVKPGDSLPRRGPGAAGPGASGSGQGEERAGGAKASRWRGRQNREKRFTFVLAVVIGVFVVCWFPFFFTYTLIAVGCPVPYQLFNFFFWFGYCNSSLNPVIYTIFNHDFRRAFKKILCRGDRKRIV
The assay can be described thus: Displacement of [3H]RX821002 from alpha2 adrenoceptor in rat cerebral cortex at 10 uM. Format: tissue-based. The gist of the method: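 Rat cerebral cortex source; [3H]RX 821002 ligand at 0.5 nM; yohimbine as reference compound; non-selective alpha-2 site.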

The species named for assay [11] is Rattus norvegicus. In words: Inhibition of rat CAM2 at 10 uM by liquid scintillation counting in presence of [33gammaP]ATP. The gist of the method: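 CaM kinase II from rat brain; [γ33-P]ATP plus autocamtide-2 (5 µM); staurosporine reference; labelled autocamtide-2 counted by liquid scintillation; compounds at 10 µM.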
The species named for assay [12] is Rattus norvegicus. In words: Inhibition of rat recombinant MAPK at 10 uM by liquid scintillation counting in presence of [33gammaP]ATP. The gist of the method: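 Rat recombinant ERK42 MAP kinase expressed in E. coli; [γ33-P]ATP with MBP (0.5 mg/mL); staurosporine reference; liquid scintillation read-out; 10 µM compound.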
For assay [13], the species on record is Rattus norvegicus. In words: Displacement of [3H]AMPA from AMPA receptor in rat cerebral cortex at 10 uM. The class given is tissue-based.
In assay [14] the target is Dual specificity mitogen-activated protein kinase kinase 1 (Oryctolagus cuniculus) (UniProt P29678). In words: Inhibition of rabbit recombinant MEK1 expressed in Escherichia coli at 10 uM by liquid scintillation counting in presence of [33gammaP]ATP. The procedure, abridged: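 Rabbit recombinant MEK1 from E. coli; ATP plus unactivated MAP kinase (0.01 mg/mL) as substrate; staurosporine reference; liquid scintillation detection; 10 µM.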

For assay [15], the species on record is Rattus norvegicus. The assay can be described thus: Displacement of [3H]cystisine from alpha-BGTX insensitive nicotinic acetylcholine receptor in rat cerebral cortex at 10 uM. Format: tissue-based.
The species entered for assay [16] is Rattus norvegicus. The assay can be described thus: Displacement of [3H]cystisine from alpha-BGTX sensitive nicotinic acetylcholine receptor in rat cerebral cortex. Format: tissue-based. Also on record: concentration or dose not given beside the values. Conditions: concentration not given here.
In assay [17] the target is Epidermal growth factor receptor (Homo sapiens) (UniProt P00533). The assay can be described thus: Inhibition of EGFR in human A431 at 10 uM by liquid scintillation counting in presence of [33gammaP]ATP. The procedure, abridged:
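EGFR kinase from A-431 cells; substrate [γ33-P]ATP plus poly GAT (0.48 mg/mL); PD 153035 reference; product measured by liquid scintillation; compounds at 10 µM.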

These results are taken from ChEMBL document CHEMBL1152606, “Thienylhalomethylketones: Irreversible glycogen synthase kinase 3 inhibitors as useful pharmacological tools” (Bioorg Med Chem, 2009).

Sequence of Tyrosine-protein kinase ABL1 (Mus musculus) (P00520 whole entry): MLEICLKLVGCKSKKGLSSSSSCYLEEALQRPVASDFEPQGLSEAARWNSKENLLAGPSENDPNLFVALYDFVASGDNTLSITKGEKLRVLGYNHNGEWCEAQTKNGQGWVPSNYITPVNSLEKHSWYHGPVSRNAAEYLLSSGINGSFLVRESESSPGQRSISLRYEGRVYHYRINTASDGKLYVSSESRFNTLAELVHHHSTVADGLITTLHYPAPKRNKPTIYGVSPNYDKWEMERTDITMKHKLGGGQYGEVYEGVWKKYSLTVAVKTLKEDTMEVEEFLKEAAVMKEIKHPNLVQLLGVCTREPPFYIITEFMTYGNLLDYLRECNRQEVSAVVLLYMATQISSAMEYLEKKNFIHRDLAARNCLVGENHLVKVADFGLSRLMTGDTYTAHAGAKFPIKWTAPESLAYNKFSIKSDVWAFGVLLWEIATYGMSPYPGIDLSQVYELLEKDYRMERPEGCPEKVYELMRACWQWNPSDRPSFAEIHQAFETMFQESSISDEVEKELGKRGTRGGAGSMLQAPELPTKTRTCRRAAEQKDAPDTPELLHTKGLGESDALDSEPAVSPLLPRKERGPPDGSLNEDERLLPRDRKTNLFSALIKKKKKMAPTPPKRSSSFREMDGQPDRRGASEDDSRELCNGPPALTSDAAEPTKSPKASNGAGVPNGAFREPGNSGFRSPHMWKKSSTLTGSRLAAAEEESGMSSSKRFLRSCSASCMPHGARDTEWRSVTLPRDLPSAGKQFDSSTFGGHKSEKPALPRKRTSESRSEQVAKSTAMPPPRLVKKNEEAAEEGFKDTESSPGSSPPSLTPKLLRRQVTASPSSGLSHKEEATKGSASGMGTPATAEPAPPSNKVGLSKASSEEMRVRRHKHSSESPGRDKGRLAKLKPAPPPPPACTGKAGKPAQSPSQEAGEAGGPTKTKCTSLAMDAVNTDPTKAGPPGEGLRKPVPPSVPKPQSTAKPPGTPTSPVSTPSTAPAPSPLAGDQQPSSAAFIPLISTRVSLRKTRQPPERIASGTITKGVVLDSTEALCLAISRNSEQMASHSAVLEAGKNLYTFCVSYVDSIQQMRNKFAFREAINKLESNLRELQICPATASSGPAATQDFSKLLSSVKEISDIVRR
Sequence of Proto-oncogene tyrosine-protein kinase Src (Homo sapiens) (P12931 2-536 limits assumed): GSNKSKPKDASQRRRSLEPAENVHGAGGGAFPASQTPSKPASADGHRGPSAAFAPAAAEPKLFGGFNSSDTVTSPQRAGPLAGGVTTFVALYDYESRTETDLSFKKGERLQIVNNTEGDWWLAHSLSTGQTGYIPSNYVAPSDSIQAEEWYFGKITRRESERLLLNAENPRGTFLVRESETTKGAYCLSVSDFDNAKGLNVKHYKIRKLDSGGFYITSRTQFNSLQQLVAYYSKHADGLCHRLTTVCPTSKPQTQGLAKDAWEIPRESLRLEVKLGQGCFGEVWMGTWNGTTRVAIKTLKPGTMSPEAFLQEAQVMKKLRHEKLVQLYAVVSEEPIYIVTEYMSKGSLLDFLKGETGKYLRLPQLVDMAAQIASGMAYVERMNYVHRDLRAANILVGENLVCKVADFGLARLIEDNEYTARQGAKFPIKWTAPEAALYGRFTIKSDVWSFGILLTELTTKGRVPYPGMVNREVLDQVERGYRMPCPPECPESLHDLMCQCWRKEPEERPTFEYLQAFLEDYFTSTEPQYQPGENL
Sequence of Insulin receptor (Homo sapiens) (P06213 28-758 limits assumed): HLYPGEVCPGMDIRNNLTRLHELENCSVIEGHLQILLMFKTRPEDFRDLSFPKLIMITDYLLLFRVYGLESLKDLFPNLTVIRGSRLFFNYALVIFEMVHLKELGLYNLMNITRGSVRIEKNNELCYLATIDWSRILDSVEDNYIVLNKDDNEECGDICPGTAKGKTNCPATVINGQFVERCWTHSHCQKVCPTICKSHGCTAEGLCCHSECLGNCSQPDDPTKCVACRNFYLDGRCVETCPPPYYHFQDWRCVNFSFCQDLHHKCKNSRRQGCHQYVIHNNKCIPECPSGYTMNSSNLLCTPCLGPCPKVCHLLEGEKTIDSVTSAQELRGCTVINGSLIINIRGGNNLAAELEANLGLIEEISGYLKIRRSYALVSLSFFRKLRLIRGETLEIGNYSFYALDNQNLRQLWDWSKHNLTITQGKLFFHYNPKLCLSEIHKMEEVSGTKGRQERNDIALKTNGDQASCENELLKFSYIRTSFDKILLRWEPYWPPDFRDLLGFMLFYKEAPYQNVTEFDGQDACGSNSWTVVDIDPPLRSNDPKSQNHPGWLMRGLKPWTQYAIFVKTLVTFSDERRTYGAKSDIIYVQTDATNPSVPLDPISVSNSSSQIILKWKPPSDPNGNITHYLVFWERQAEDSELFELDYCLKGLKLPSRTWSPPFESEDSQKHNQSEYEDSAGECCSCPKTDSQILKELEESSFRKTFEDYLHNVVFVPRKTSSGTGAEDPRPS
Sequence of Insulin receptor (Homo sapiens) (P06213 763-1382 limits assumed): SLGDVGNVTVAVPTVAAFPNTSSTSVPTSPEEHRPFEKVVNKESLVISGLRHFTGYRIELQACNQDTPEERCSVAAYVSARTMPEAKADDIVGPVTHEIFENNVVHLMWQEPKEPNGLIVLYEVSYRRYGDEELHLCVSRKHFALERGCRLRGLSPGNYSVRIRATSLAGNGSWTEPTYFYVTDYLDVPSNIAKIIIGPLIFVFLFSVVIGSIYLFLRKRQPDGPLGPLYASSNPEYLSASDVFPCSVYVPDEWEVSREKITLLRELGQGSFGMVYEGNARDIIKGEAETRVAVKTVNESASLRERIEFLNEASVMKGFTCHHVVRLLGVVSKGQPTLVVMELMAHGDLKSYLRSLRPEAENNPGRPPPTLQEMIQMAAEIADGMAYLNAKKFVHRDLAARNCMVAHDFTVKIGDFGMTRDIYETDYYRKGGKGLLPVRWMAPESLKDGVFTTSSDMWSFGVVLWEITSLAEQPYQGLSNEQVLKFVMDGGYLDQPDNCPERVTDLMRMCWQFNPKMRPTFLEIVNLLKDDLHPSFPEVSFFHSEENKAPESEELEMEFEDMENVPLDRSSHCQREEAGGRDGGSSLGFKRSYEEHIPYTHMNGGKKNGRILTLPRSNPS
Sequence of D(3) dopamine receptor (Homo sapiens) (P35462 whole entry): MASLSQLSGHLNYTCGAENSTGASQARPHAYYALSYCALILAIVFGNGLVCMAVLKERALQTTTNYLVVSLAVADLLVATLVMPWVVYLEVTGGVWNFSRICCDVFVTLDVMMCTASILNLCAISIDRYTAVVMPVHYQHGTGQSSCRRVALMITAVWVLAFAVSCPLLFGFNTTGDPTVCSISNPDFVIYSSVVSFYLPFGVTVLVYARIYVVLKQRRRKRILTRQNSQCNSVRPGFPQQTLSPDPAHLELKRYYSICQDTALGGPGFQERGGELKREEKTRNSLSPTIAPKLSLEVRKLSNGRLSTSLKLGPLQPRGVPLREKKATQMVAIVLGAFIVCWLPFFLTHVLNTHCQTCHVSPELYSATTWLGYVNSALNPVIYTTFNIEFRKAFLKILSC
Sequence of Epidermal growth factor receptor (Homo sapiens) (P00533 whole entry): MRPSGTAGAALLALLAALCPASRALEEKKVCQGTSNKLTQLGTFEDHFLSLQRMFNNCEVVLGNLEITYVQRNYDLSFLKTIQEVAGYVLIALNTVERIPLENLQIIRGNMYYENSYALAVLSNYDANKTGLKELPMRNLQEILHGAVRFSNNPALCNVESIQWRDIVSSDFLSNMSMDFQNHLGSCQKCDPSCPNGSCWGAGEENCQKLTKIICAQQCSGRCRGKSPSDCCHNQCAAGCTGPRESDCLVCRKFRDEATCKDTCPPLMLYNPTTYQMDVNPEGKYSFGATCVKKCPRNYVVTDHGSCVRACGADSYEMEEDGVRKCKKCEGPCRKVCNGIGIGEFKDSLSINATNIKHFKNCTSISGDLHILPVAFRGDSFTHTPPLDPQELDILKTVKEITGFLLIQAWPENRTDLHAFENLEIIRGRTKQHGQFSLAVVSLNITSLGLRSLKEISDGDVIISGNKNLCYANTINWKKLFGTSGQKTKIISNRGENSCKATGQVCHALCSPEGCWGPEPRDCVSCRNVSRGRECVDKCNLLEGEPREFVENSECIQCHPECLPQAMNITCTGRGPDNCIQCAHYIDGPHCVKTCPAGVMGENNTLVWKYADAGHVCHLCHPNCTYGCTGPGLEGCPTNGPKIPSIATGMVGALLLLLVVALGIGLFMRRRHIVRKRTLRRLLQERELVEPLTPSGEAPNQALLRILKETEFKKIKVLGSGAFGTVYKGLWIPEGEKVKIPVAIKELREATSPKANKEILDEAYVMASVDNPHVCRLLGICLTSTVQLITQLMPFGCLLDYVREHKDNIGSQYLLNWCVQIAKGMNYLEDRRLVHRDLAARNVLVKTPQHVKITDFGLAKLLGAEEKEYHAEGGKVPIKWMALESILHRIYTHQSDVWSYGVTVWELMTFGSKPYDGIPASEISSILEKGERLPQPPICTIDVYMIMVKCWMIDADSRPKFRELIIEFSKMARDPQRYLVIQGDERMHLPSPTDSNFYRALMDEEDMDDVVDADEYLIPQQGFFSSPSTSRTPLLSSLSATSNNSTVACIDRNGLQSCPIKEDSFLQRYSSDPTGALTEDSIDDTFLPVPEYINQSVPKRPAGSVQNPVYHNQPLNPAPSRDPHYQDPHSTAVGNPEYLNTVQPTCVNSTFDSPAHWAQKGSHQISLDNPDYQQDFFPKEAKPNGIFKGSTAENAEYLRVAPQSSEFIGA
Sequence of D(2) dopamine receptor (Homo sapiens) (P14416 whole entry): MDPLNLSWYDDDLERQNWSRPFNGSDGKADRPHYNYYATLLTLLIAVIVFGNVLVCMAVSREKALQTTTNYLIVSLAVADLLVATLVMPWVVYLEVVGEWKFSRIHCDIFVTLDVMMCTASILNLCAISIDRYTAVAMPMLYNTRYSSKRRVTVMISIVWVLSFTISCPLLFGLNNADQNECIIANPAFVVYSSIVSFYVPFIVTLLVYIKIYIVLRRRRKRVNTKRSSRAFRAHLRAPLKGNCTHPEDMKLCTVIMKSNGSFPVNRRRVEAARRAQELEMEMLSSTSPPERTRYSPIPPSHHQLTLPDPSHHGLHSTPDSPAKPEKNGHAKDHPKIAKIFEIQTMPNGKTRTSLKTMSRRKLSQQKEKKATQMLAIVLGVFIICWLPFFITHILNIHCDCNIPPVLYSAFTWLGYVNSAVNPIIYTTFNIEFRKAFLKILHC

In [1], `O=C(CCCCl)c1ccc(Cl)s1` showed an IC50 greater than 100 µM.

`CC(=O)c1ccccc1` [ACETOPHENONE] gave an IC50 in [1] greater than 100 µM.

`CCOC(=O)c1cccs1` showed an IC50 in assay [1] greater than 100 µM.

Consider `CCOC(=O)c1sc(C)c(C)c1O`, for which the IC50 in assay [1] was greater than 100 µM.

Take `O=C(CCl)c1cc(Cl)sc1Cl`: the inhibition in assay [2] is less than 10%; in [3], less than 10%; in [4], 12%; in assay [5] it was 12%; in assay [6], less than 10%; in [7], less than 10%. In addition, the inhibition in assay [8] is less than 10%; in the assay filed under Bos taurus, 41%; in assay [9], less than 10%; in [10], less than 10%; in the assay listed under Rattus norvegicus [11], 10%; in the assay filed under Rattus norvegicus [12], less than 10%. In addition, the inhibition in the assay listed under Rattus norvegicus [13] is 17%; in assay [14], less than 10%; in the assay listed under Rattus norvegicus [15] it was less than 10%; in the assay listed under Rattus norvegicus [16] it was less than 10%; in assay [17], less than 10%.

In the case of `O=C(CCl)c1scc(Br)c1Br`, the inhibition was less than 10% in [2]; 12% in assay [3]; less than 10% in [5]; less than 10% in assay [6]; 11% in assay [7]; less than 10% in assay [8]. Also, the inhibition in the assay filed under Bos taurus is 20%; in [9], less than 10%; in [10], less than 10%; in the assay listed under Rattus norvegicus [11], less than 10%; in the assay filed under Rattus norvegicus [12], less than 10%; in the assay filed under Rattus norvegicus [13] it was less than 10%. The inhibition (in assay [14]; in the assay listed under Rattus norvegicus [15]; in the assay listed under Rattus norvegicus [16]; in [17]) was less than 10% throughout.

`O=Cc1cc(Br)c(Br)s1` gave an IC50 in assay [1] greater than 100 µM.

For the molecule `O=Nn1c2ccccc2c2cc(Cl)ccc21`, the IC50 in assay [1] is greater than 100 µM.

The molecule `CC(=O)c1ccc(Cl)cc1` came in with an IC50 in assay [1] greater than 100 µM.

As for `O=C(CBr)c1sc(Br)cc1Br`, the IC50 in [1] was found to be 1 µM.

`N=C(c1ccccc1Cl)c1ccccc1N(NC(=O)c1ccccc1)c1ccccc1`: in assay [1], the IC50 is greater than 100 µM.

The molecule `CCOC(=O)c1ccccc1` [ETHYL BENZOATE] gave an IC50 in assay [1] greater than 100 µM.

As to `CC(=O)c1csc(C(=O)CCl)c1`, the inhibition was less than 10% in assay [2]; less than 10% in [3]; 22% in assay [4]; less than 10% in assay [5]; less than 10% in [6]; less than 10% in assay [7]. Also, the inhibition (in [8]; in the assay listed under Bos taurus; in assay [9]; in [10]; in the assay filed under Rattus norvegicus [11]; in the assay filed under Rattus norvegicus [12]) was less than 10% throughout. In addition, the inhibition is less than 10% in the assay filed under Rattus norvegicus [13]; 12% in assay [14]; 17% in the assay filed under Rattus norvegicus [15]; less than 10% in the assay listed under Rattus norvegicus [16]; less than 10% in assay [17].

In assay [1], `CC(N)Cc1cc(Cl)cs1` (centres undefined) displayed an IC50 greater than 100 µM.

`CCSC1=NC(c2ccccc2)=NN(c2ccccc2)c2ccccc21` yielded an IC50 in assay [1] greater than 100 µM.

As to `COc1cc2c(cc1OC)C(=O)CC2`, the IC50 in assay [1] was greater than 100 µM.

In turn, `O=C(CCCCl)c1ccc(Br)s1` returned an IC50 in [1] greater than 100 µM.

Regarding `O=C(CBr)c1scc(Br)c1Br`, the inhibition is less than 10% in assay [2]; less than 10% in assay [3]; 66% in [4]; less than 10% in assay [5]; less than 10% in assay [6]; less than 10% in assay [7]. Further, the inhibition (in assay [8]; in the assay filed under Bos taurus; in [9]; in [10]; in the assay listed under Rattus norvegicus [11]; in the assay filed under Rattus norvegicus [12]) was less than 10% throughout. Also, the inhibition is less than 10% in the assay filed under Rattus norvegicus [13]; less than 10% in assay [14]; 22% in the assay listed under Rattus norvegicus [15]; less than 10% in the assay filed under Rattus norvegicus [16]; 17% in [17]. Also, in assay [1], the IC50 was 1 µM.

For the molecule `c1ccc(-c2nc(-c3ccccc3)n(-c3ccccc3)n2)cc1`, in assay [1], the IC50 was greater than 100 µM.

On to `OC(CCl)c1sc(Br)c(Br)c1Br` (centres undefined), for which the IC50 in assay [1] amounted to 75 µM.

Take `O=C(CCCCl)c1cc(Cl)sc1Cl`: the IC50 in assay [1] is greater than 100 µM.

With `O=C(CBr)c1ccc(Br)s1`, 1 µM corresponded to half-maximal inhibition in assay [1] (IC50).

`O=C(Nn1c2ccccc2c2ccccc21)c1ccccc1` registered a concentration for half-maximal inhibition (IC50) in assay [1] greater than 100 µM.

`O=Cc1cccs1` [2-THIOPHENENECARBOXALDEHYDE] yielded an IC50 in assay [1] greater than 100 µM.

As for `O=C(CBr)c1cc(Br)c(Br)s1`, the inhibition in assay [2] is less than 10%; in assay [3] it was less than 10%; in [4] it was 76%; in [5] it was less than 10%; in [6], less than 10%; in [7] it was less than 10%. Also, the inhibition in [8] is less than 10%; in the assay filed under Bos taurus it was less than 10%; in assay [9] it was 12%; in assay [10] it was less than 10%; in the assay filed under Rattus norvegicus [11], less than 10%; in the assay listed under Rattus norvegicus [12] it was less than 10%. Besides, the inhibition (in the assay filed under Rattus norvegicus [13]; in [14]; in the assay filed under Rattus norvegicus [15]; in the assay listed under Rattus norvegicus [16]; in assay [17]) was less than 10% throughout. Further, the IC50 in assay [1] is 1 µM.

Regarding `Cc1sc(C(=O)CCl)cc1C(=O)CCl`, the inhibition was less than 10% in [2]; less than 10% in assay [3]; 54% in assay [4]; less than 10% in [5]; less than 10% in assay [6]; less than 10% in assay [7]. In addition, the inhibition is less than 10% in [8]; 17% in the assay filed under Bos taurus; 12% in assay [9]; less than 10% in [10]; less than 10% in the assay filed under Rattus norvegicus [11]; less than 10% in the assay listed under Rattus norvegicus [12]. In addition, the inhibition is less than 10% in the assay filed under Rattus norvegicus [13]; less than 10% in assay [14]; less than 10% in the assay filed under Rattus norvegicus [15]; less than 10% in the assay filed under Rattus norvegicus [16]; 25% in assay [17].

For the molecule `CCOC(=O)c1sc(SC(C)=O)cc1O`, the IC50 in assay [1] came out at 25 µM.
